ChEMBL document CHEMBL4715736, “Identification of anticancer agents based on the thieno[2,3-b]pyridine and 1H-pyrazole molecular scaffolds” (2016)

Experiments:
Type in all cases: functional
[1] = test system: MCF7; test: Growth inhibition of human MCF7 cells assessed as cell growth at 1 uM incubated for 48 hrs by sulforhodamine B assay relative to control; details: read-out: Activity
[2] = test system: HCT-15; test: Growth inhibition of human HCT-15 cells assessed as cell growth at 100 uM incubated for 48 hrs by sulforhodamine B assay relative to control; details: read-out: Activity
[3] = test system: HCT-116; test: Growth inhibition of human HCT-116 cells assessed as cell growth at 0.01 uM incubated for 48 hrs by sulforhodamine B assay relative to control; details: read-out: Activity
[4] = test system: MDA-MB-435; test: Growth inhibition of human MDA-MB-435 cells assessed as cell growth at 100 uM incubated for 48 hrs by sulforhodamine B assay relative to control; details: read-out: Activity
[5] = test system: BT-549; test: Growth inhibition of human BT-549 cells assessed as cell growth at 0.1 uM incubated for 48 hrs by sulforhodamine B assay relative to control; details: read-out: Activity
[6] = test system: MOLT-4; test: Growth inhibition of human MOLT-4 cells assessed as cell growth at 1 uM incubated for 48 hrs by sulforhodamine B assay relative to control; details: read-out: Activity
[7] = test system: IGROV-1; test: Growth inhibition of human IGROV-1 cells assessed as cell growth at 1 uM incubated for 48 hrs by sulforhodamine B assay relative to control; details: read-out: Activity
[8] = test system: Hs-578T; test: Growth inhibition of human Hs-578T cells assessed as cell growth at 100 uM incubated for 48 hrs by sulforhodamine B assay relative to control; details: read-out: Activity
[9] = test system: SK-MEL-28; test: Growth inhibition of human SK-MEL-28 cells assessed as cell growth at 0.1 uM incubated for 48 hrs by sulforhodamine B assay relative to control; details: read-out: Activity
[10] = test system: CAKI-1; test: Growth inhibition of human CAKI-1 cells assessed as cell growth at 0.01 uM incubated for 48 hrs by sulforhodamine B assay relative to control; details: read-out: Activity
Procedure, shortened: (§1)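 NCI Developmental Therapeutics Program NCI60 panel. Compounds that were active in the 10 µM one-dose screen went on to dose–response testing. Growth at each concentration is expressed relative to untreated control (100%). GI50 (concentration giving 50% of maximal inhibition of proliferation) and TGI (concentration giving total growth inhibition) were derived from the curves.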

[11] = test system: SNB-75; test: Growth inhibition of human SNB-75 cells assessed as cell growth at 0.1 uM incubated for 48 hrs by sulforhodamine B assay relative to control; details: read-out: Activity
[12] = test system: SNB-19; test: Growth inhibition of human SNB-19 cells assessed as cell growth at 1 uM incubated for 48 hrs by sulforhodamine B assay relative to control; details: read-out: Activity
[13] = test system: UACC-257; test: Growth inhibition of human UACC-257 cells assessed as cell growth at 1 uM incubated for 48 hrs by sulforhodamine B assay relative to control; details: read-out: Activity
[14] = test system: NCI-H460; test: Growth inhibition of human NCI-H460 cells assessed as cell growth at 0.1 uM incubated for 48 hrs by sulforhodamine B assay relative to control; details: read-out: Activity
[15] = test system: NCI-H322M; test: Growth inhibition of human NCI-H322M cells assessed as cell growth at 0.01 uM incubated for 48 hrs by sulforhodamine B assay relative to control; details: read-out: Activity
[16] = test system: M14; test: Growth inhibition of human M14 cells assessed as cell growth at 0.1 uM incubated for 48 hrs by sulforhodamine B assay relative to control; details: read-out: Activity
[17] = test system: RPMI-8226; test: Growth inhibition of human RPMI-8226 cells incubated for 48 hrs by sulforhodamine B assay
Procedure, shortened: (§2)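 NCI DTP 60-line human tumour panel. Dose-response curves were run only for ligands active in the initial 10 µM screen. GI50 (concentration giving 50% of maximal inhibition of proliferation) and TGI (concentration giving total growth inhibition) were derived from these curves.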

[18] = test system: OVCAR-8; test: Growth inhibition of human OVCAR-8 cells incubated for 48 hrs by sulforhodamine B assay; details: for CC50: read-out: LC50 (the source's name); procedure, shortened: as §2
[19] = test system: RXF 393; test: Growth inhibition of human RXF 393 cells assessed as cell growth at 0.01 uM incubated for 48 hrs by sulforhodamine B assay relative to control; details: read-out: Activity
[20] = test system: SF-539; test: Growth inhibition of human SF-539 cells incubated for 48 hrs by sulforhodamine B assay; details: for CC50: read-out: LC50 (the source's name); procedure, shortened: as §2
[21] = test system: RPMI-8226; test: Growth inhibition of human RPMI-8226 cells assessed as cell growth at 100 uM incubated for 48 hrs by sulforhodamine B assay relative to control; details: read-out: Activity
[22] = test system: IGROV-1; test: Growth inhibition of human IGROV-1 cells assessed as cell growth at 0.1 uM incubated for 48 hrs by sulforhodamine B assay relative to control; details: read-out: Activity
[23] = test system: SF-295; test: Growth inhibition of human SF-295 cells assessed as cell growth at 0.01 uM incubated for 48 hrs by sulforhodamine B assay relative to control; details: read-out: Activity
[24] = test system: SN12C; test: Growth inhibition of human SN12C cells incubated for 48 hrs by sulforhodamine B assay; details: for CC50: read-out: LC50 (the source's name); procedure, shortened: as §2
[25] = test system: HT-29; test: Growth inhibition of human HT-29 cells assessed as cell growth at 0.01 uM incubated for 48 hrs by sulforhodamine B assay relative to control; details: read-out: Activity
[26] = test system: K562; test: Growth inhibition of human K562 cells assessed as cell growth at 1 uM incubated for 48 hrs by sulforhodamine B assay relative to control; details: read-out: Activity
[27] = test system: NCI-H460; test: Growth inhibition of human NCI-H460 cells assessed as cell growth at 100 uM incubated for 48 hrs by sulforhodamine B assay relative to control; details: read-out: Activity
[28] = test system: HT-29; test: Growth inhibition of human HT-29 cells assessed as cell growth at 0.1 uM incubated for 48 hrs by sulforhodamine B assay relative to control; details: read-out: Activity
[29] = test system: SNB-19; test: Growth inhibition of human SNB-19 cells assessed as cell growth at 0.1 uM incubated for 48 hrs by sulforhodamine B assay relative to control; details: read-out: Activity
[30] = test system: CAKI-1; test: Growth inhibition of human CAKI-1 cells assessed as cell growth at 100 uM incubated for 48 hrs by sulforhodamine B assay relative to control; details: read-out: Activity; procedure, shortened: as §1
[31] = test system: BT-549; test: Growth inhibition of human BT-549 cells assessed as cell growth at 1 uM incubated for 48 hrs by sulforhodamine B assay relative to control; details: read-out: Activity
[32] = test system: MOLT-4; test: Growth inhibition of human MOLT-4 cells assessed as cell growth at 0.01 uM incubated for 48 hrs by sulforhodamine B assay relative to control; details: read-out: Activity
[33] = test system: OVCAR-5; test: Growth inhibition of human OVCAR-5 cells assessed as cell growth at 0.1 uM incubated for 48 hrs by sulforhodamine B assay relative to control; details: read-out: Activity
[34] = test system: SK-MEL-2; test: Growth inhibition of human SK-MEL-2 cells assessed as cell growth at 0.01 uM incubated for 48 hrs by sulforhodamine B assay relative to control; details: read-out: Activity
[35] = test system: DU-145; test: Growth inhibition of human DU-145 cells assessed as cell growth at 0.01 uM incubated for 48 hrs by sulforhodamine B assay relative to control; details: read-out: Activity; procedure, shortened: as §1
[36] = test system: UACC-62; test: Growth inhibition of human UACC-62 cells assessed as cell growth at 0.01 uM incubated for 48 hrs by sulforhodamine B assay relative to control; details: read-out: Activity
[37] = test system: SR; test: Growth inhibition of human SR cells assessed as cell growth at 0.1 uM incubated for 48 hrs by sulforhodamine B assay relative to control; details: read-out: Activity

Structure (SMILES): Cc1cccc(NC(=O)c2sc3nc4c(cc3c2N)C(=O)CCC4)c1
- growth at 1 µM [1]: 18%
- growth at 100 µM [2]: 5%
- growth at 0.01 µM [3]: 93%
- growth at 100 µM [4]: -64%
- growth at 0.1 µM [5]: 74%
- growth at 1 µM [6]: 54%
- growth at 1 µM [7]: 42%
- growth at 100 µM [8]: -48%
- growth at 0.1 µM [9]: 66%
- growth at 0.01 µM [10]: 89%
- growth at 0.1 µM [11]: 75%
- growth at 1 µM [12]: 33%
- growth at 1 µM [13]: 53%
- growth at 0.1 µM [14]: 83%
- growth at 0.01 µM [15]: 97%
- growth at 0.1 µM [16]: 60%
- GI50 [17]: 570 nM
- LC50 [17]: > 100000 nM
- TGI [17]: > 100000 nM
- GI50 [18]: 17.1 nM
- TGI [18]: ≥ 100000 nM
- CC50 [18]: > 100000 nM
- growth at 0.01 µM [19]: 97%
- GI50 [20]: 167 nM
- TGI [20]: 462 nM
- CC50 [20]: ≥ 100000 nM
- growth at 100 µM [21]: 21%
- growth at 0.1 µM [22]: 86%
- growth at 0.01 µM [23]: 88%
- GI50 [24]: 695 nM
- TGI [24]: ≥ 100000 nM
- CC50 [24]: > 100000 nM
- growth at 0.01 µM [25]: 97%
- growth at 1 µM [26]: 21%
- growth at 100 µM [27]: 7%
- growth at 0.1 µM [28]: 70%
- growth at 0.1 µM [29]: 76%
- growth at 100 µM [30]: -22%
- growth at 1 µM [31]: 46%
- growth at 0.01 µM [32]: 97%
- growth at 0.1 µM [33]: 86%
- growth at 0.01 µM [34]: 101%
- growth at 0.01 µM [35]: 102%
- growth at 0.01 µM [36]: 94%

Structure (SMILES): CCc1cccc(C)c1NC(=O)c1sc2nc3c(cc2c1N)C(=O)CCC3
- growth at 1 µM [1]: 18%
- growth at 100 µM [2]: 7%
- growth at 0.01 µM [3]: 92%
- growth at 100 µM [4]: -13%
- growth at 1 µM [6]: 67%
- growth at 1 µM [7]: 59%
- growth at 100 µM [8]: 17%
- growth at 0.1 µM [9]: 91%
- growth at 0.01 µM [10]: 89%
- growth at 0.1 µM [11]: 75%
- growth at 1 µM [12]: 47%
- growth at 1 µM [13]: 54%
- growth at 0.1 µM [14]: 100%
- growth at 0.01 µM [15]: 91%
- growth at 0.1 µM [16]: 92%
- GI50 [17]: 14.1 nM
- LC50 [17]: > 100000 nM
- TGI [17]: ≥ 100000 nM
- growth at 0.1 µM [37]: 101%
- GI50 [18]: 2130 nM
- TGI [18]: ≥ 100000 nM
- CC50 [18]: > 100000 nM
- growth at 0.01 µM [19]: 84%
- GI50 [20]: 320 nM
- CC50 [20]: > 100000 nM
- growth at 100 µM [21]: -39%
- growth at 0.1 µM [22]: 104%
- growth at 0.01 µM [23]: 89%
- GI50 [24]: 10.4 nM
- TGI [24]: > 100000 nM
- CC50 [24]: > 100000 nM
- growth at 1 µM [26]: 16%
- growth at 100 µM [27]: -33%
- growth at 0.1 µM [29]: 91%
- growth at 100 µM [30]: 12%
- growth at 0.01 µM [32]: 98%
- growth at 0.1 µM [33]: 88%
- growth at 0.01 µM [35]: 101%
- growth at 0.01 µM [36]: 96%
